Source: ChEMBL document CHEMBL1130999, “GPIIb/IIIa integrin antagonists with the new conformational restriction unit, trisubstituted beta-amino acid derivatives, and a substituted benzamidine structure” (J Med Chem, 1998)

Assays:
[1] = biological target: Integrin alpha-IIb/beta-3 (Homo sapiens, UniProt P05106+P08514); experiment: Binding affinity to human fibrinogen receptor; format: protein-complex assay
Method in brief: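 Competitive solid-phase ELISA. Plates were coated with 5 µg/mL human GPIIb/IIIa overnight at 4 °C and blocked 3 h at room temperature with 35 mg/mL BSA in 50 mM Tris, 100 mM NaCl, 2 mM CaCl₂, 0.02% NaN₃, pH 7.4. Human fibrinogen solution (30 µg/mL as added) plus inhibitor was incubated 3 h at room temperature. Bound fibrinogen was detected with alkaline phosphatase-conjugated anti-human fibrinogen antibody.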

Homo sapiens = species on record: Homo sapiens; experiment: Inhibition of collagen-induced platelet aggregation in human platelet-rich plasma; format: functional
Method in brief: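 Human citrated PRP (160g, 15 min, room temperature) with platelet-poor plasma as reference. Samples at various concentrations were added at 37 °C 1 min before 5 µg/mL collagen. Aggregation was read as the increase in light transmission. Percent inhibition of aggregation rate versus control gave IC50 from dose-inhibition curves. Values are means ± SEM of three experiments; GRGDS peptide served as reference.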

[2] = Elimination T1/2 in Guinea pig (IV dose); details: in vivo, read-out: T1/2 beta
[3] = Cmax in rat (PO dose); format: ADME, organism-based; parameters: route oral; details: in vivo
Method in brief: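 Male Sprague-Dawley rats (190-210 g) were fasted overnight with water available. Dosing was 10 mg/kg po as a suspension in 2% arabic gum. Jugular vein blood was drawn at 30, 60 and 120 min, and active-form plasma levels were measured by HPLC. Cmax is the highest of these three time points.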

Tmax in rat (PO dose) = details: in vivo
[4] = Elimination T1/2 in Guinea pig (IV dose); details: in vivo

Chain of Integrin alpha-IIb/beta-3 (P05106 27-788 limits assumed): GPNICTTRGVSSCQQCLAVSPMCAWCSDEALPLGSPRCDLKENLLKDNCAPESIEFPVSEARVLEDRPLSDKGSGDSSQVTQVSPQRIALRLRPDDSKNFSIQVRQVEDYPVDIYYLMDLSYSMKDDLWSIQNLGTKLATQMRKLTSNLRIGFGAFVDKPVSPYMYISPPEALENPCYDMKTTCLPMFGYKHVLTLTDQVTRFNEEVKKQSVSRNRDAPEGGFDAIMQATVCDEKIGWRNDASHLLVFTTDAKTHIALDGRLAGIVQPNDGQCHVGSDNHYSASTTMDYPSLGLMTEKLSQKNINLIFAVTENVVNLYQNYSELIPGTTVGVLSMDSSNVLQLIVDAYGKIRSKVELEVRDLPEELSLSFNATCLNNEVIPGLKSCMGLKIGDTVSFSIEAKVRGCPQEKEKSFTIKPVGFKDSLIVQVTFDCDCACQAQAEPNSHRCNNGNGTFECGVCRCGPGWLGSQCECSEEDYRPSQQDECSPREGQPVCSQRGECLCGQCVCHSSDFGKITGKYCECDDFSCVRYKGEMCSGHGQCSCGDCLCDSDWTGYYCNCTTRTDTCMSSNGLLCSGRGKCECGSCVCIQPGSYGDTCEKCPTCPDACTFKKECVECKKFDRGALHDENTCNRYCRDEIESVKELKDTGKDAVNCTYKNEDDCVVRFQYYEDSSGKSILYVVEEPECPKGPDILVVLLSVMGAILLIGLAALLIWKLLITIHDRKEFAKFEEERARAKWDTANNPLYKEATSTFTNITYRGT
Chain of Integrin alpha-IIb/beta-3 (P08514 32-887 limits assumed): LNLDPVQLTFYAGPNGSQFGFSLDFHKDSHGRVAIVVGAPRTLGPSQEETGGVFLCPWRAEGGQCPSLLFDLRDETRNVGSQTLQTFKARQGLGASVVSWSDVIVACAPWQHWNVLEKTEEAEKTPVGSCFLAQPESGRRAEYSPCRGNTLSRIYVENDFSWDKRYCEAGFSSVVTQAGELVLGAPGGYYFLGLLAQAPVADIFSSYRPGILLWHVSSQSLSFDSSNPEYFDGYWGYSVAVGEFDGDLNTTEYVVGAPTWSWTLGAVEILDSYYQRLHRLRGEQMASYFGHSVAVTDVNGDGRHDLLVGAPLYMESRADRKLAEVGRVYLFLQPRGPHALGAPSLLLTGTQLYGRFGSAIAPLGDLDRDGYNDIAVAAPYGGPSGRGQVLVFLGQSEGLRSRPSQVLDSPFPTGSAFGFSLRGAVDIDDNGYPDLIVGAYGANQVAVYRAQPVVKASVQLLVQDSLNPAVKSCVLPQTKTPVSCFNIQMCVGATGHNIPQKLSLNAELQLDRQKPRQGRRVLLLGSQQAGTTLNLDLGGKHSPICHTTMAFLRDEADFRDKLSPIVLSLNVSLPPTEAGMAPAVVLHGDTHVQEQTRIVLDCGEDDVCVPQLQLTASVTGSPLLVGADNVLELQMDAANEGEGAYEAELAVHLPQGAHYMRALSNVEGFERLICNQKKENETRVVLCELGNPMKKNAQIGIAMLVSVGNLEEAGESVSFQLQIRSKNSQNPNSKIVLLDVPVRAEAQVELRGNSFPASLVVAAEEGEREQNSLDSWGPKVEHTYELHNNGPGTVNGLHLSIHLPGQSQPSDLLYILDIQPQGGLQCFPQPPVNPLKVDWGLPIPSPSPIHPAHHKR
Chain of Integrin alpha-IIb/beta-3 (P08514 891-1039 limits assumed): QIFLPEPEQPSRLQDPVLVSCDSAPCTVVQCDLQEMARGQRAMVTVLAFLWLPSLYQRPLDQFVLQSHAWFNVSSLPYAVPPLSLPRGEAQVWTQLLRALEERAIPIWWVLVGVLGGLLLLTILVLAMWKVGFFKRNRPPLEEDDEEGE

| Structure (SMILES) | IC50 [1] [nM] | IC50 (Homo sapiens) [nM] | half-life [2] [h] | Cmax [3] [ng/mL] | Tmax (Tmax in rat (PO dose)) [h] | half-life [4] [h] |
| --- | --- | --- | --- | --- | --- | --- |
| CCCCCC(NC(=O)c1ccc(C(=N)N)cc1)C(C)(C)C(=O)N1CCC(CC(=O)O)CC1 (stereo not given) | 22.3 | 160 | 0.517 |  |  |  |
| CC(C)(C(=O)N1CCC(CC(=O)O)CC1)C(NC(=O)c1ccc(C(=N)N)cc1)c1cccc(Cl)c1 (stereo not given) | 31.3 | 250 | 2.5 |  |  |  |
| CCOC(=O)CC1CCN(C(=O)C(C)(C)C(CC)NC(=O)c2ccc(C(=N)N)cc2F)CC1 (stereo not given) | 2.7 | 62 | 1.48 | 90 | 0.5 |  |
| CC(C)(C(=O)N1CCC(CC(=O)O)CC1)C(NC(=O)c1ccc(C(=N)N)cc1)c1ccccc1 (stereo not given) | 25.3 | 230 |  |  |  | 0.533 |
| CCOC(=O)CC1CCN(C(=O)C(C)(C)C(CC)NC(=O)c2ccc(C(=N)N3CCSC3)cc2F)CC1 (stereo not given) | 2.3 | 45 | 1.83 | 1210 | 0.5 |  |
| CCCCC(NC(=O)c1ccc(C(=N)N)cc1)C(C)(C)C(=O)N1CCC(CC(=O)O)CC1 (stereo not given) | 3.8 | 82 | 1.03 |  |  |  |
| CC(C)(/C=C/C(=O)c1ccc(C(=N)N)cc1)C(=O)N1CCC(CC(=O)O)CC1 | 36 | 310 |  |  |  |  |
| CC(C)(CNC(=O)c1ccc(C(=N)N)cc1)C(=O)N1CCC(CC(=O)O)CC1 | 125 |  |  |  |  |  |
| CC(C)(C(=O)N1CCC(CC(=O)O)CC1)C(NC(=O)c1ccc(C(=N)N)cc1)c1ccc(Cl)cc1 (stereo not given) | 34.7 | 660 | 1.2 |  |  |  |
| CCCCC(NC(=O)c1ccc(C(=N)N)cc1F)C(C)(C)C(=O)N1CCC(CC(=O)O)CC1 (stereo not given) | 5.7 | 81 | 1.3 |  |  |  |
| CC(C)CC(NC(=O)c1ccc(C(=N)N)cc1)C(C)(C)C(=O)N1CCC(CC(=O)O)CC1 (stereo not given) | 2.7 | 81 | 0.917 |  |  |  |
| CCOC(=O)CC1CCN(C(=O)C(C)(C)C(CC)NC(=O)c2ccc(C(=N)N3CCN(c4ccc(F)cc4)CC3)cc2F)CC1 (stereo not given) | 5.6 | 79 | 0.417 | 232 | 1 |  |
| CCCC(NC(=O)c1ccc(C(=N)N)cc1)C(C)(C)C(=O)N1CCC(CC(=O)O)CC1 (stereo not given) | 5.1 | 82 | 0.9 |  |  |  |
| CC(C)(C(=O)N1CCC(CC(=O)O)CC1)C(NC(=O)c1ccc(C(=N)N)cc1)c1ccc2ccccc2c1 (stereo not given) | 21 | 380 | 0.85 |  |  |  |
| CC(C)(C(=O)N1CCC(CC(=O)O)CC1)C(CCc1ccccc1)NC(=O)c1ccc(C(=N)N)cc1 (stereo not given) | 47.3 | 160 | 0.767 |  |  |  |
| CC(NC(=O)c1ccc(C(=N)N)cc1)C(C)(C)C(=O)N1CCC(CC(=O)O)CC1 (stereo not given) | 5.3 | 82 | 0.883 |  |  |  |
| CC(C)C(NC(=O)c1ccc(C(=N)N)cc1)C(C)(C)C(=O)N1CCC(CC(=O)O)CC1 (stereo not given) | 8.6 | 150 | 0.8 |  |  |  |
| CCOC(=O)CC1CCN(C(=O)C(C)(C)C(CC)NC(=O)c2ccc(C(=N)N3CCC(O)CC3)cc2F)CC1 (stereo not given) | 5.8 | 48 | 3.5 | 290 | 1 |  |
| C/C=C/C(NC(=O)c1ccc(C(=N)N)cc1)C(C)(C)C(=O)N1CCC(CC(=O)O)CC1 (stereo not given) | 13 | 170 | 0.933 |  |  |  |
| CN(C(=O)c1ccc(C(=N)N)cc1)C(c1ccccc1)C(C)(C)C(=O)N1CCC(CC(=O)O)CC1 (stereo not given) | 21.3 | 300 | 1.42 |  |  |  |
| CC(C)(C(=O)N1CCC(CC(=O)O)CC1)C(NC(=O)c1ccc(C(=N)N)cc1)c1cccc(O)c1 (stereo not given) | 2.6 | 76 | 1.08 |  |  |  |
| CC(C)(C(=O)N1CCC(CC(=O)O)CC1)C(NC(=O)c1ccc(C(=N)N)cc1)c1ccc(O)cc1 (stereo not given) | 23.7 | 220 | 1.05 |  |  |  |
| CCC(NC(=O)c1ccc(C(=N)N)cc1)C(C)(C)C(=O)N1CCC(CC(=O)O)CC1 (stereo not given) |  | 85 | 1.3 |  |  |  |
| CCOC(=O)CC1CCN(C(=O)C(C)(C)C(CC)NC(=O)c2ccc(C(=N)N3CCOCC3)cc2F)CC1 (stereo not given) | 4 | 160 | 4.62 | 922 | 0.5 |  |
| C#CCN(C(=O)c1ccc(C(=N)N)cc1)C(CCCC)C(C)(C)C(=O)N1CCC(CC(=O)O)CC1 (stereo not given) | 363 | 1400 | 1.5 |  |  |  |
| CC(NC(=O)c1ccc(C(=N)N)cc1F)C(C)(C)C(=O)N1CCC(CC(=O)O)CC1 (stereo not given) | 4.3 | 76 | 1.4 |  |  |  |
| CCOC(=O)CC1CCN(C(=O)C(C)(C)C(CC)NC(=O)c2ccc(C(=N)N3CCCC3)cc2F)CC1 (stereo not given) | 7 | 89 | 2.07 | 194 | 1 |  |
| CC(C)(C(=O)N1CCC(CC(=O)O)CC1)C(NC(=O)c1ccc(C(=N)N)cc1Cl)c1ccccc1 (stereo not given) | 27.3 | 370 | 1.25 |  |  |  |
| CCOC(=O)CC1CCN(C(=O)C(C)(C)C(CC)NC(=O)c2ccc(C(=N)N3CCN(C)CC3)cc2F)CC1 (stereo not given) | 5.4 | 72 | 1.77 | 392 | 2 |  |
| CCC(NC(=O)c1ccc(C(=N)N)cc1F)C(C)(C)C(=O)N1CCC(CC(=O)O)CC1 (stereo not given) | 2.7 | 62 | 1.48 |  |  |  |
